pIC50: −log10 of the molar value.
Assays:
SW480 = test: In vitro inhibition of SW480 (human colon cancer) cell proliferation.; type: functional, cell-based
Procedure, shortened: (§1)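 MTT-based proliferation assay run on tumour cells. IC50 values were taken from a single experiment.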

MDA-MB-435 = test: In vitro inhibition of MDA MB 435 (human breast cancer) cell proliferation.; type: functional, cell-based; procedure, shortened: as §1
[1] = biological target: Cyclin-dependent kinase 2/cyclin E (Homo sapiens, UniProt P24941); test: In vitro inhibition of recombinant Cyclin Dependent Kinase-2/Cyclin E.; type: protein-complex assay

pIC50 (SW480)	pIC50 (MDA-MB-435)	pIC50 [1]	Compound
6.85	6.40	–	COc1cc[nH]c1/C=C1\C(=O)Nc2ccc(F)c(C#C[C@@H](O)[C@@H](N)[C@@H](C)O)c21
6.40	6.72	7.59	COc1cc[nH]c1/C=C1\C(=O)Nc2ccc(F)c(C#C[C@H](C)O)c21
6.68	6.52	8.05	COc1cc[nH]c1/C=C1\C(=O)Nc2ccc(F)c(C#C[C@@H](N)[C@@H](C)O)c21

Further lines, the compound ahead of its results:

Compound	pIC50 (SW480)	pIC50 (MDA-MB-435)	pIC50 [1]
CNCC#Cc1c(F)ccc2c1/C(=C/c1[nH]ccc1OC)C(=O)N2	6.82	6.31	8.40
COc1cc[nH]c1/C=C1\C(=O)Nc2ccc(F)c(C#C[C@@H]3CCCN3)c21	7.40	7.51	8.70

From ChEMBL document CHEMBL1147441, “A new series of potent oxindole inhibitors of CDK2” (Bioorg Med Chem Lett, 2004)
